Active and inactive are the calls of the source. The calls are words filed in the database; no cut-off is given here.

The results in this text go back to ChEMBL document CHEMBL3588826, “Chimeric derivatives of functionalized amino acids and α-aminoamides: compounds with anticonvulsant activity in seizure models and inhibitory actions on central, peripheral, and cardiac isoforms of voltage-gated sodium channels” (Bioorg Med Chem, 2015).

For one data set, the system named is Mus musculus. The data set is described as follows: Anticonvulsant activity in ip dosed albino Carworth Farms No. 1 mouse measured at 0.25 hrs by 6Hz (32 mA) psychomotor seizure test. Type of data set: functional. To be noted: Carworth Farms No. 1, ip. The gist of the method:
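Screened under the NIH anticonvulsant program in male albino Carworth Farms No. 1 mice (ip) and male albino Sprague-Dawley rats (ip or oral). Protection tested by maximal electroshock or 6 Hz (32 mA) psychomotor stimulation.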

The nature of data set [1]: Behavioural toxicity in po dosed albino Sprague-Dawley rat measured at 1 hr. To be noted: in vivo. The data set is classed as organism-based.
Data set [2] relates to Rattus norvegicus. The data set is described as follows: Anticonvulsant activity in ip dosed albino Sprague-Dawley rat measured at 2 hrs by maximal electroshock seizure test. The data set is classed as functional. The gist of the method:
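Screened under the NIH Anticonvulsant Screening Program in male rodents, with mice and rats dosed ip and rats also dosed po. Maximal electroshock (MES) and 6 Hz (32 mA) psychomotor seizure tests were run.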
In general terms: Protection in the maximal electroshock model is a classic sign of anticonvulsant action.

The species named for data set [3] is Rattus norvegicus. The data set is described as follows: Frequency-dependent inhibition of voltage-gated sodium channel in rat embryonic cortical neurons assessed as current amplitude at 10 uM measured at holding potential of -80 mV by whole cell patch-clamp electrophysiology. The gist of the method: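 E19 rat cortical neurons cultured 7–10 days were recorded by whole-cell voltage clamp at room temperature. Compound was at 10 μM versus 0.1% DMSO. A pulse train was applied, and available current was taken as peak current at pulse N divided by peak at pulse 1.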

Data set [4] relates to CAD. Nature of the data set: Inhibition of voltage-gated sodium channel in mouse CAD cells assessed as transition of channels to slow-inactivated state by whole cell patch-clamp electrophysiology. Type of data set: cell-based. In outline:
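CAD cells were grown in Ham's F12/DMEM with 10% FBS at 37 °C and 5% CO2, then recorded by whole-cell voltage clamp at room temperature. A concentration range of compound was tested versus 0.1% DMSO. Slow inactivation was measured at −50 and +20 mV, and IC50 was derived from concentration-response curves.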

Data set [5] has as its system CAD. Nature of the data set: Effect on steady state activation of voltage-gated sodium channel in mouse CAD cells at 100 nM to 1 uM by whole cell patch-clamp electrophysiology. Type of data set: cell-based. In outline: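 CAD cells were recorded by whole-cell voltage clamp at room temperature with several compound concentrations versus 0.1% DMSO. Activation was assessed from conductance, G = I/(Vm − Vrev), versus command voltage. V1/2 and slope were taken from Boltzmann fits to individual recordings and averaged.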
In general terms: In patch-clamp work, channel activity is measured electrically.

Data set [6] concerns CAD. Nature of the data set: Frequency-dependent inhibition of voltage-gated sodium channel in mouse CAD cells assessed as decrease in current amplitude at 10 uM by whole cell patch-clamp electrophysiology. The data set is classed as cell-based. The gist of the method: (§1)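 CAD cells, whole-cell voltage clamp at room temperature, with compound at 1, 10 or 30 μM against 0.1% DMSO. Thirty identical test pulses were given at 10 Hz. Current was normalized as peak at pulse N over pulse 1, and the maximal decrement was read at the end of the train. One-way ANOVA with Dunnett's test; 4–10 cells per condition.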

For data set [7], the system named is CAD. The data set is described as follows: Frequency-dependent inhibition of voltage-gated sodium channel in mouse CAD cells assessed as decrease in current amplitude at 30 uM by whole cell patch-clamp electrophysiology. The data set is classed as cell-based. The gist of the method: as §1
The target in data set [8] is Sodium channel protein type 1 subunit alpha (Homo sapiens) (UniProt P35498). Nature of the data set: Inhibition of human Nav1.1 expressed in HEK293 cells assessed as transition of channels to slow-inactivated state at 10 uM measured at -50 mV by whole cell patch-clamp electrophysiology. The data set is classed as cell-based. The gist of the method:
(§2)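 HEK293 cells stably expressing hNav1.1, rNav1.3, hNav1.7 or hNav1.5 were grown in DMEM with 10% FBS. Recordings were whole-cell voltage clamp at room temperature, with 10 μM compound versus 0.1% DMSO. Slow inactivation at −50 mV was calculated as 1 minus normalized peak INa. Nav1.5 used hyperpolarized protocols. Data are from 5–6 cells.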

Data set [9] concerns the target Sodium channel protein type 9 subunit alpha (Homo sapiens) (UniProt Q15858). Nature of the data set: Inhibition of human Nav1.7 expressed in HEK293 cells assessed as transition of channels to slow-inactivated state at 10 uM measured at -50 mV by whole cell patch-clamp electrophysiology. Type of data set: cell-based. The gist of the method:
as §2

Data set [10] shares this target. The data set is described as follows: Inhibition of human Nav1.7 expressed in HEK293 cells assessed as half-maximal voltage for steady state activation at 10 uM by whole cell patch-clamp electrophysiology (reference value: -27.13 +/-4.01 mV). The data set is classed as cell-based.
In data set [11] the target is Sodium channel protein type 1 subunit alpha (Homo sapiens) (UniProt P35498). Nature of the data set: Inhibition of human Nav1.1 expressed in HEK293 cells assessed as half-maximal voltage for steady state fast-inactivation at 10 uM by whole cell patch-clamp electrophysiology (reference value: -64.11 +/-3.63 mV). The data set is classed as cell-based.
In data set [12] the target is Sodium channel protein type 9 subunit alpha (Homo sapiens) (UniProt Q15858). The data set is described as follows: Inhibition of human Nav1.7 expressed in HEK293 cells assessed as half-maximal voltage for steady state fast-inactivation at 10 uM by whole cell patch-clamp electrophysiology (reference value: -61.11 +/-3.02 mV). The data set is classed as cell-based.
Sequence of Sodium channel protein type 9 subunit alpha (Homo sapiens) (Q15858 whole entry, looked up): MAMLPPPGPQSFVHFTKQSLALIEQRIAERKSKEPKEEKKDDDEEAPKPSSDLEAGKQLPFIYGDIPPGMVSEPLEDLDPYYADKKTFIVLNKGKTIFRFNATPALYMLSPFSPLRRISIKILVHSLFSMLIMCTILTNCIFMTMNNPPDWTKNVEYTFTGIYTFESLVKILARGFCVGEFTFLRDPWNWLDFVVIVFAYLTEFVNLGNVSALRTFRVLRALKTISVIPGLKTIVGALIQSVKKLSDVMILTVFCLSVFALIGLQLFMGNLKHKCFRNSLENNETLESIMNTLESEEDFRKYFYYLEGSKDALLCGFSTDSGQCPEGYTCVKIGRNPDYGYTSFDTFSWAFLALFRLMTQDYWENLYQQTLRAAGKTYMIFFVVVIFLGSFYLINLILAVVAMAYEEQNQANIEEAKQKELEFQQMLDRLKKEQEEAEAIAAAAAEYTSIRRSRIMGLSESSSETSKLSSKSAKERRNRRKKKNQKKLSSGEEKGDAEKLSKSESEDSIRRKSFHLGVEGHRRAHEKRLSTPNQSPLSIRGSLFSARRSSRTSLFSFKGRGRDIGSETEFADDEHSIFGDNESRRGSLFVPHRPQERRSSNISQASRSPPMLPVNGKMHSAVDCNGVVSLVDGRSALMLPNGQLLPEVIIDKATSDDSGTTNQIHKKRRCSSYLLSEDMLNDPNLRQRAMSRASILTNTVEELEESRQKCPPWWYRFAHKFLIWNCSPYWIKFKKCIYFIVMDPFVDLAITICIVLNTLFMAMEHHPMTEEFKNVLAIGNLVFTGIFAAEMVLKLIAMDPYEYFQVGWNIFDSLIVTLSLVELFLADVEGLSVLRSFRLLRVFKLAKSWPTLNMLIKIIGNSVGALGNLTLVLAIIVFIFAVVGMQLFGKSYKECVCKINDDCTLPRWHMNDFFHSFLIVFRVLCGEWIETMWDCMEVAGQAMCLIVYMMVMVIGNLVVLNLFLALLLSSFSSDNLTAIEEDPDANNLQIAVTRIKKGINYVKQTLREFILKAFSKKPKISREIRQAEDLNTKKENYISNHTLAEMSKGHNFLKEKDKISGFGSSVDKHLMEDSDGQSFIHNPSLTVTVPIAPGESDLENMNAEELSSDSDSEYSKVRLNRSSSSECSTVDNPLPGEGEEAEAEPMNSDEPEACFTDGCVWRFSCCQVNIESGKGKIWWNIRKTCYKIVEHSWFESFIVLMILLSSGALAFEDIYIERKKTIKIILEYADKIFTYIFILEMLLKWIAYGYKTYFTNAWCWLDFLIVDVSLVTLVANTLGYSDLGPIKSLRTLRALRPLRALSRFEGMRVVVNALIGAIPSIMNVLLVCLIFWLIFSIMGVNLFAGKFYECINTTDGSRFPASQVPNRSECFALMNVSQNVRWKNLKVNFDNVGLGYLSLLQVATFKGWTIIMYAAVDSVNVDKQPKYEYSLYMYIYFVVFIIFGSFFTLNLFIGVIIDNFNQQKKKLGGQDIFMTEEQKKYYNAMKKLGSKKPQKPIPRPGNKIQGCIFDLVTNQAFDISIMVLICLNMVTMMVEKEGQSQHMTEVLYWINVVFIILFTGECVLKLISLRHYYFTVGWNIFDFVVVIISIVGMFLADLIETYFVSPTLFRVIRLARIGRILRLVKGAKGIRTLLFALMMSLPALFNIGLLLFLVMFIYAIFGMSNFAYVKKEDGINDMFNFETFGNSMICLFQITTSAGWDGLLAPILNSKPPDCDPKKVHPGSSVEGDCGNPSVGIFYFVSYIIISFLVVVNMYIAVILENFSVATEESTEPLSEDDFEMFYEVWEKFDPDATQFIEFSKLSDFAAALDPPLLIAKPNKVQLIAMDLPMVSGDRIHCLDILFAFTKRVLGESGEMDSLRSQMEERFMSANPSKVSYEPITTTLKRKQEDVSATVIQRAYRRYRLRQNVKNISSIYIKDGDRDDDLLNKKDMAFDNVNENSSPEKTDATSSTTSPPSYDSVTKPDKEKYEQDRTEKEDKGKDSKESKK
The target in data set [13] is Sodium channel protein type 3 subunit alpha (Rattus norvegicus) (UniProt P08104). Nature of the data set: Frequency-dependent inhibition of rat Nav1.3 expressed in HEK293 cells assessed as current amplitude at 10 uM by whole cell patch-clamp electrophysiology. Type of data set: cell-based. The gist of the method:
(§3)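 Stable HEK293 lines expressing hNav1.1, rNav1.3, hNav1.7 or hNav1.5 were recorded by whole-cell voltage clamp at room temperature, with 10 μM compound versus 0.1% DMSO. A 30-pulse train was applied, and the read-out was the fraction of current remaining at the last pulse normalized to the first. Nav1.5 used hyperpolarized protocols.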

For data set [14], the target named is Sodium channel protein type 9 subunit alpha (Homo sapiens) (UniProt Q15858). Nature of the data set: Frequency-dependent inhibition of human Nav1.7 expressed in HEK293 cells assessed as current amplitude at 10 uM by whole cell patch-clamp electrophysiology. Type of data set: cell-based. In outline:
as §3

Another data set deals with Cytochrome P450 2C9 (Homo sapiens, UniProt P11712). Nature of the data set: Inhibition of human CYP2C9 at 10 uM. Type of data set: ADME. In outline: (§4)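 Test compound at 10 μM against a human CYP450 panel (CYP1A2, 2B6, 2C8, 2C9, 2C19, 2D6, 3A4/5). Direct inhibition was measured, and time-dependent inhibition was measured after a 30-min preincubation.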
Sequence of Cytochrome P450 2C9 (P11712 whole entry): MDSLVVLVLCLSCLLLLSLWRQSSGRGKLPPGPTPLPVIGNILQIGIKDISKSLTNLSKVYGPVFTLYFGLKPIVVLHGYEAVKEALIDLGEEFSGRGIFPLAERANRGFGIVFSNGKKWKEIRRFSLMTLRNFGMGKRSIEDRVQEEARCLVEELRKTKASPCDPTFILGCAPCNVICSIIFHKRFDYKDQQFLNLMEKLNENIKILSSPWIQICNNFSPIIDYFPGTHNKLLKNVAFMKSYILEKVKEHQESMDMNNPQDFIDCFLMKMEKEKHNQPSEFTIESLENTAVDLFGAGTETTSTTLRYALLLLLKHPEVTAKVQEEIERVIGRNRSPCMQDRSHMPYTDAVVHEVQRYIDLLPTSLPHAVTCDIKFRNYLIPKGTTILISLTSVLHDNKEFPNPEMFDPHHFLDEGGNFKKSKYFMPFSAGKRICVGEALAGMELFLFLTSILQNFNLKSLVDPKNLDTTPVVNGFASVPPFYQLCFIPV
The target in another data set is Cytochrome P450 2D6 (Homo sapiens, UniProt P10635). The data set is described as follows: Inhibition of human CYP2D6 at 10 uM. Type of data set: ADME. In outline:
as §4

Data set [15] relates to Rattus norvegicus. Nature of the data set: Ratio of NOAEL in Sprague-Dawley rat to ED50 for anticonvulsant activity in po dosed Sprague-Dawley rat by MES test. The gist of the method:
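Non-GLP 7-day repeated-dose study in female Sprague-Dawley rats, given by oral gavage at 20, 60 and 180 mg/kg/day. Endpoints: weight bearing, gait coordination, respiratory rate, relative organ weights, clinical chemistry and gross pathology, giving a NOAEL. The ratio divides the NOAEL by the oral MES ED50.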

Data set [16] deals with Rattus norvegicus. Nature of the data set: Toxicity in po dosed Sprague-Dawley rat assessed as changes in body weight administered via gavage. The data set is classed as organism-based. Conditions: in vivo.
Data set [17] concerns Rattus norvegicus. The data set is described as follows: Toxicity in po dosed Sprague-Dawley rat assessed as decrease in spleen weight administered via gavage. Type of data set: organism-based. To be noted: in vivo. In outline:
(§5)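 Non-GLP 7-day repeated-dose study in female Sprague-Dawley rats given oral gavage at 20, 60 and 180 mg/kg/day. Endpoints were weight bearing, gait coordination, respiratory rate, relative organ weights, clinical chemistry and gross pathology, with NOAEL determined.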

The subject of data set [18] is Rattus norvegicus. The data set is described as follows: Toxicity in po dosed Sprague-Dawley rat assessed as changes in clinical chemistry parameters administered via gavage. Type of data set: organism-based. Conditions: in vivo. In outline: as §5

Sequence of Cytochrome P450 2D6 (P10635 whole entry): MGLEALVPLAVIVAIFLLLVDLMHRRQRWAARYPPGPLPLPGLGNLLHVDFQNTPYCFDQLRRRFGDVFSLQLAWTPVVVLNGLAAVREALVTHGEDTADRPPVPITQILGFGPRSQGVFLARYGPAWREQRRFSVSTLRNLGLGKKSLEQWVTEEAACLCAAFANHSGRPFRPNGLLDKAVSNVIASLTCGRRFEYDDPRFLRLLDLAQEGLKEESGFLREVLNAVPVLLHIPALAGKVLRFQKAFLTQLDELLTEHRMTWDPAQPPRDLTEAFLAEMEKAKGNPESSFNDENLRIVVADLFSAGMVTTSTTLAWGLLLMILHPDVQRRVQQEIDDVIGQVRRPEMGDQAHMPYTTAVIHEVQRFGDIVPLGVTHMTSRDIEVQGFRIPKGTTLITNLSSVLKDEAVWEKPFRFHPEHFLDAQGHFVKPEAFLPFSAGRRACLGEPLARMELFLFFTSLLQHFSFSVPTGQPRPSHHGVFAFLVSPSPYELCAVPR
Sequence of Sodium channel protein type 3 subunit alpha (Rattus norvegicus) (P08104 whole entry): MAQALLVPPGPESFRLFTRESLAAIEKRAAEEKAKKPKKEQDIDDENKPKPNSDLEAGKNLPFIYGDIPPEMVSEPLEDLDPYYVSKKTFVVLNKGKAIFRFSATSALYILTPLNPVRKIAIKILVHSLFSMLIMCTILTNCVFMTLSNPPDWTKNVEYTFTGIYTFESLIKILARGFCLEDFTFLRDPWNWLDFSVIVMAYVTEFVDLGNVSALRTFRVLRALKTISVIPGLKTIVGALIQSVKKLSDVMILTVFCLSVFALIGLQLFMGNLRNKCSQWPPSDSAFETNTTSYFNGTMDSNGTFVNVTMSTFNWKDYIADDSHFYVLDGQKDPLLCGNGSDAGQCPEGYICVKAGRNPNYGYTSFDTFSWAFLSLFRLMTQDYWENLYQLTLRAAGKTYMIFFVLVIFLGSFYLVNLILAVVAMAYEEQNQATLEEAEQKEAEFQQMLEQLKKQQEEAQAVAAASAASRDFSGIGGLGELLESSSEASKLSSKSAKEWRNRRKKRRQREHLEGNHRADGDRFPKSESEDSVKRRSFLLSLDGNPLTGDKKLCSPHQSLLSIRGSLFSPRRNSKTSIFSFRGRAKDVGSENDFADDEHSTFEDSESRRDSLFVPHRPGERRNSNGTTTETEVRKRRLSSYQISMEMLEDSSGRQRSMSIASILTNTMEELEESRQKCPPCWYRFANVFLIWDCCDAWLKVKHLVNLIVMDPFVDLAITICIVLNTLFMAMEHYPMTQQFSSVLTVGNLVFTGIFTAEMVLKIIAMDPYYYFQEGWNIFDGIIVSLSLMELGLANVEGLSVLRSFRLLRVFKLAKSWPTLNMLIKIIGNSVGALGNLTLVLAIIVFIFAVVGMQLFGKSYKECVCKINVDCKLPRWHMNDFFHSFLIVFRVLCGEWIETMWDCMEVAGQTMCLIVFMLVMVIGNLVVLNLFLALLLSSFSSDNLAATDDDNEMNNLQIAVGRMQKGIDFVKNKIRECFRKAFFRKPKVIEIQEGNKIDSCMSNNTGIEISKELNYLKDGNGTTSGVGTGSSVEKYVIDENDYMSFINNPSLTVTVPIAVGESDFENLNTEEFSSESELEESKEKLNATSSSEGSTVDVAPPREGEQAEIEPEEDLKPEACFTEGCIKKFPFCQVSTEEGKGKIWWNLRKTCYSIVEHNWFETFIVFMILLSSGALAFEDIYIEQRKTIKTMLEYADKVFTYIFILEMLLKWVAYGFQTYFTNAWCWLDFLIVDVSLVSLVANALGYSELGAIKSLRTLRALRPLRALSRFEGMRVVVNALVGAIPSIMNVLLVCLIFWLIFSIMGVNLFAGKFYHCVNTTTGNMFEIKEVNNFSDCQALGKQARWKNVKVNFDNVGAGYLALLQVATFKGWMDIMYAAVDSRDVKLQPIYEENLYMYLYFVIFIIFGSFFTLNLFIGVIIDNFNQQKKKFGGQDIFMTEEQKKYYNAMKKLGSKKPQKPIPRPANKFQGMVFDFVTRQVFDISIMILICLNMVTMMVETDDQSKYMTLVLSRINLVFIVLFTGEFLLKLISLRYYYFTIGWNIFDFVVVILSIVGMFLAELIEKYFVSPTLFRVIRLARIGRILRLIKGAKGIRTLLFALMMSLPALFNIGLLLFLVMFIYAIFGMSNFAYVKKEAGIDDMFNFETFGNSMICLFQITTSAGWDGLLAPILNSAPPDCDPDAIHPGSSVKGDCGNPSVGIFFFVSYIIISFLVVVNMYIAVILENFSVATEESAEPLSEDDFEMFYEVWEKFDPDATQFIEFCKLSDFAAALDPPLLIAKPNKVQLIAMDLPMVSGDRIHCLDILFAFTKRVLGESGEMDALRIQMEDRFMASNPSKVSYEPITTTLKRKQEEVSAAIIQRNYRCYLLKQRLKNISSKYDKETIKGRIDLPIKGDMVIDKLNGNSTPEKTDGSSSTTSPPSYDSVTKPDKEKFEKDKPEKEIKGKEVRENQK

Turning to `COC[C@@H](NC(C)=O)C(=O)NCc1ccc(Oc2cccc(OC(F)(F)F)c2)cc1`, the 50% effective dose (ED50) (as a rule, the midpoint of the dose-response relation) with Mus musculus was 15 mg/kg; in the data set on Rattus norvegicus [2], 5.7 mg/kg. Further, the TD50 – broadly, the dose at which the toxic effect under study appears in half of the subjects – at 1 h in data set [1] came out at 240 mg/kg. The inhibition entry (in the data set filed under Rattus norvegicus [3]; in data set [13]; in [14]) was “inactive” in each case. Moreover, the results for the inhibition entry in the data set with CAD [4], in the data set with CAD [6] and with CAD [7] were “Dose-dependent effect”, 39% and 44%, respectively. Besides, in the data set with CAD [5], the result was inactive. Further, the inhibition result in [8] and in data set [9] was “Active” throughout. For the same compound, the results for the V1/2 in data set [10], in data set [11] and in data set [12] were -25 mV, -76.7 mV and -81.3 mV, respectively. Moreover, the “inhibition (INH)” value against Cytochrome P450 2C9 and on Cytochrome P450 2D6 was “Not Active” each time. Besides, the Ratio in the data set with Rattus norvegicus [15] was 10. In addition, the Activity entry in the data set on Rattus norvegicus [16], with Rattus norvegicus [17] and with Rattus norvegicus [18] was “Toxic” each time.
